Screening results: PubChem BioAssay, several laboratories
In the library only some 4.7% were active in any assay of this set; here they are far more common.
Jurkat NFkB inh – lowers PMA/ionomycin-induced NF-kB signal in Jurkat cells; PMA/ionomycin-induced NF-kB luciferase reporter, luminescence; inhibition, % at 4 µM; 330,000 tested, 0.53% active; in the data active = inhibition above about 50%
VIM-2 inhibitor – inhibitors of Pseudomonas aeruginosa VIM-2 metallo-beta-lactamase; purified VIM-2, nitrocefin hydrolysis, epi-absorbance fluorescence; inhibition, % at 5.6 µM; 290,000 tested, 0.89% active;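 active = inhibition above the mean of all tested compounds plus 3 SD, cutoff set per screening run, cut at about 7.5% in these data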;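 note: red hydrolysis product quenches plate fluorescence so inhibitors raise well fluorescence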
aSyn 5UTR inh – MLPCN primary screen, SNCA 5' untranslated region; 300,000 tested, 0.82% active; AID 1813; inhibition, % (tested at 7.5 µM); alpha-synuclein 5'UTR reporter, inhibitor activity; in the data active = inhibition above about 60%; inconclusive = no clear call, values can overlap the other calls;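 note: H4 neuroglioblastoma cells stably carrying SNCA 5'UTR luciferase fusion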
Mdm2-MdmX inh – disrupts the human Mdm2-MdmX interaction | O15151+Q00987 | SaOS-2 split-luciferase Mdm2/MdmX complementation, luminescence | 330,000 tested, 3% active | inhibition, % at 8 µM;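 active = inhibition of at least 50% at 8 µM in the primary screen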
Target sequence (O15151 whole entry, looked up): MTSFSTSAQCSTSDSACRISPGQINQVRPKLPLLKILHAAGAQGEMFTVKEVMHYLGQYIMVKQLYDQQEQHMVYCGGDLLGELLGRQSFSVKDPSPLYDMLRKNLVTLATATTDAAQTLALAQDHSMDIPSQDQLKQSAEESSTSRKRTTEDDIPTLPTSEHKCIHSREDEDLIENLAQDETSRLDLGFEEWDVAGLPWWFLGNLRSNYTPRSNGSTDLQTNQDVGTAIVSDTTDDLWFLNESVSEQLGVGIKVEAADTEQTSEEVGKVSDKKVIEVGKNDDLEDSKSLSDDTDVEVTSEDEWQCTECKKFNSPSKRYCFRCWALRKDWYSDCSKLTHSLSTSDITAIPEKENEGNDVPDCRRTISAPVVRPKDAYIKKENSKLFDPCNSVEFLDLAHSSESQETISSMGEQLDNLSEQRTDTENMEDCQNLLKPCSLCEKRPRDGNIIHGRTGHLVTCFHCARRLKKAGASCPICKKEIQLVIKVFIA
Target sequence (Q00987 whole entry, looked up): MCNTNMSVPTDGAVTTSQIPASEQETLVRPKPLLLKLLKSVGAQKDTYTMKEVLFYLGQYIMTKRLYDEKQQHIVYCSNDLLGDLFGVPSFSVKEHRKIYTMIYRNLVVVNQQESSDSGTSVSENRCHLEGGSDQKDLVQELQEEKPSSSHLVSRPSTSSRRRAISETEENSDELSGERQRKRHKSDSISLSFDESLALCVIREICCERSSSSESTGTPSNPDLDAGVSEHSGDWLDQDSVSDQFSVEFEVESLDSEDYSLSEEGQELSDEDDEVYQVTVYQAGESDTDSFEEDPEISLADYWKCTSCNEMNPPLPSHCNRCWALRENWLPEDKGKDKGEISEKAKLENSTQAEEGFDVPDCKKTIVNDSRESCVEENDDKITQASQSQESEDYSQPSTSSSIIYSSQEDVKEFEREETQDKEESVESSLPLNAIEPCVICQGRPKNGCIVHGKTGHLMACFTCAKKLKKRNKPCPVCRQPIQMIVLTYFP
IMP-1 inh – blocks Pseudomonas aeruginosa IMP-1 metallo-beta-lactamase; purified IMP-1, nitrocefin hydrolysis, epi-absorbance fluorescence; inhibition, % at 5.6 µM; 290,000 tested, 0.45% active;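 active = inhibition above the mean plus 3 SD of all compounds in the same screening run, cut at about 4.5% in these data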
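System – purified recombinant IMP-1 beta-lactamase · Input – IMP-1 dispensed at 0.2 nM · Timing – 15 min preincubation plus 25 min reaction at 25 °C · Signal – Epi-absorbance fluorescence, 480 nm excitation, 530 nm emission · Measure – percent IMP-1 inhibition derived from blank-referenced optical density · Controls – Enzyme-plus-DMSO low control, enzyme-free DMSO high control · Replication – singlicate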
697 NFkB inh – lowers PMA/ionomycin-induced NF-kB signal in 697 B cells; 697 B-cell NF-kB luciferase reporter, 16 h; inhibition, % at 4 µM; 330,000 tested, 0.33% active; AID 435022; in the data active = inhibition above about 35%
Mdm2-MdmX conf – human Mdm2/MdmX binding inhibition, confirmed | shares compounds with Mdm2-MdmX inh | luminescent assay | inhibition, % at 8 µM | 10,000 tested, 55% active; in the data active = inhibition above about 40%
Full FLuc ctr – counter-screen for Mdm2/MdmX inhibitors: full-length luciferase; SaOS-2 full-length luciferase counterscreen, luminescence; inhibition, % at 8 µM; 6,200 tested, 77% active; shares compounds with Mdm2-MdmX inh;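 active = mean inhibition at 8 µM reaching about 37%, which flags the compound as non-specific, limit read from the data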;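 note: p53-null SaOS-2 cells with luciferase driven by a doxycycline-inducible promoter; compound on cells about two nights before reading with doxycycline added after day one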
Of the large screens only hits and unclear results are named; the others gave an inactive call (follow-up assays come after a bar, where shown); ! = not confirmed by another sample.

O=C(Nc1ccccc1C(=O)NC(Cc1ccc(O)cc1)C(=O)O)c1ccccc1 (configuration not stated)	none
CCCCN(Cc1ccco1)C(=O)c1cc2c(=O)[nH]c3ccc(C)cc3c2s1	Mdm2-MdmX inh 84 | Mdm2-MdmX conf inactive | Full FLuc ctr inactive
CCc1ccc(NC(=S)N2CCN(S(=O)(=O)c3ccccc3)CC2)cc1	none (no result: aSyn 5UTR inh)
Cc1cc(NC(=O)Cc2ccccc2)nc2c1c(=O)oc1ccccc12	Mdm2-MdmX inh 74.4 | Mdm2-MdmX conf inactive
CC(=O)N(C)c1ccc(OCC(O)Cn2c(C)nc3ccccc32)cc1 (configuration not stated)	none
CCOc1ccccc1N(C)S(=O)(=O)c1ccc2c(c1)N(C(C)=O)CCO2	none
COC(=O)c1ccc(NC(=O)COc2coc(CN3CCc4ccccc43)cc2=O)cc1	none (no result: VIM-2 inhibitor, IMP-1 inh)
O=C1CC(=C(c2ccccc2)c2ccccc2)C(=O)N1CCCCN1CCN(c2cccc(Cl)c2)CC1	Mdm2-MdmX inh 60 | Mdm2-MdmX conf inactive
Cc1ccccc1NC(=O)c1ccc(-n2cncn2)nc1	none
O=C(c1cc(-c2cccc(Cl)c2)nc2ccccc12)N1CCCC1	none
O=C(Nc1ccc(S(=O)(=O)N2CCOCC2)cc1)c1cc(-c2cc(Cl)ccc2O)n[nH]1	Mdm2-MdmX inh 87 | Mdm2-MdmX conf 79 | Full FLuc ctr 39
CC(CNS(=O)(=O)c1cc(Cl)ccc1Cl)CN(C)C (configuration not stated)	none
Fc1ccc(NC(=S)Nc2ccc(F)c(Cl)c2)cc1Cl	Mdm2-MdmX inh 64 | Mdm2-MdmX conf inactive
CC(C(=O)NC1CCCC1)N1CCN(S(=O)(=O)c2ccc(C(C)(C)C)cc2)CC1 (configuration not stated)	none (no result: VIM-2 inhibitor, aSyn 5UTR inh, IMP-1 inh)
COCCn1c(N)c(Sc2ccccc2)c(=O)[nH]c1=O	none
CCN1CCN(C(c2ccc(C(F)(F)F)cc2)c2ccc3cccnc3c2O)CC1 (configuration not stated)	Mdm2-MdmX inh 74 | Mdm2-MdmX conf 78 | Full FLuc ctr inactive
CCC(=O)N1CCc2cc(S(=O)(=O)NC(Cc3ccccc3)C(=O)Nc3nccs3)ccc21 (configuration not stated)	none
CCCN(CCC)S(=O)(=O)c1ccc(C(=O)OCCN2C(=O)c3cccc4c(N5CCOCC5)ccc(c34)C2=O)cc1	none
COc1ccc(/C=N/NC(=O)CCn2c3ccccc3c3ccccc32)cc1O	Mdm2-MdmX inh 53 | Mdm2-MdmX conf 58 | Full FLuc ctr 60
Cc1cccc(NC(=O)CSc2nnc(C)c(C)n2)c1	none
Oc1ccc(N=Nc2ccc3c(c2)OCCO3)c2cccnc12	aSyn 5UTR inh 104, Mdm2-MdmX inh 77 | Mdm2-MdmX conf 89 | Full FLuc ctr 53
COc1ccccc1N1CCN(C(=O)COc2ccc(Cl)cc2Br)CC1	Mdm2-MdmX inh 57 | Mdm2-MdmX conf inactive | Full FLuc ctr 60
O=C(c1cccc(N2CCCC2=O)c1)N1CCN(c2ccc(F)cc2)CC1	none
CCOC(=O)/C(=C\c1cccc(O)c1)c1nc2sc(C)c(C)c2c(=O)[nH]1	Mdm2-MdmX inh 82.0 | Mdm2-MdmX conf inactive | Full FLuc ctr inactive
CC1CNCCN1S(=O)(=O)c1cccc2cnccc12 (configuration not stated)	Mdm2-MdmX inh 55! | Mdm2-MdmX conf inactive
O=C(NCCc1ccccc1)c1cccnc1	none
COCCNC(=O)C(=O)NCCN1CCNCC1	none
Cc1cc(=O)oc2cc(OCc3cc4c(cc3Cl)OCO4)ccc12	Mdm2-MdmX inh 89.1 | Mdm2-MdmX conf inactive
COc1ccc(-c2[nH]n(-c3ccc([N+](=O)[O-])cc3)c(=O)c2C=NCc2ccncc2)cc1	none
COc1cc(CNCc2ccccn2)ccc1OCc1ccc(Cl)cc1Cl	none
C=CC(=O)Nc1sc2c(c1C(N)=O)CCCC2	Mdm2-MdmX inh 53.1 (no result: VIM-2 inhibitor, IMP-1 inh) | Mdm2-MdmX conf inactive
CCc1ccccc1NC(=O)CN1CCN(CC(=O)Nc2ccc(-c3ccccc3)cc2)CC1	none
Cc1ccc(CNC(=O)CSc2nc3n[nH]c(C)c3c(=N)n2-c2cccc(C)c2)cc1	none
CCOC(=O)CS(=O)(=O)c1nc(-c2ccc(F)cc2)cc(C(F)(F)F)n1	Mdm2-MdmX inh 100.3 | Mdm2-MdmX conf 98.1 | Full FLuc ctr 51.5
O=C(NC(=S)NCc1ccccc1Cl)c1cccs1	none (no result: VIM-2 inhibitor, aSyn 5UTR inh, IMP-1 inh)
COC(=O)C1=C(C)N(Cc2ccccc2)C(=NCCc2c[nH]c3ccccc23)N[C@H]1c1ccccc1	Mdm2-MdmX inh 55 (no result: VIM-2 inhibitor, aSyn 5UTR inh, IMP-1 inh) | Mdm2-MdmX conf inactive
Cc1cc2c(cc1S(=O)(=O)NCCc1ccc(Cl)cc1)OCC(=O)N2	none
CN1CCc2c(sc(NC(=O)c3ccc4ccccc4c3)c2C(N)=O)C1	none
O=C1c2ccccc2-c2onc3ccc(NCc4ccco4)c1c23	Mdm2-MdmX inh 58 | Mdm2-MdmX conf inactive
CN(C(=O)COc1ccccc1C(=O)NCCOc1ccccc1)c1ccccc1	Mdm2-MdmX inh 85 | Mdm2-MdmX conf 96 | Full FLuc ctr 41
Cc1cccc(NC(=O)CSc2nc(C)c(CC(=O)c3ccc(Br)cc3)c(C)c2C#N)c1C	aSyn 5UTR inh inconclusive, Mdm2-MdmX inh 100.2 | Mdm2-MdmX conf inactive
CN(C)c1ccc(/C=C/C(O)=C2/C(=O)N(C)C3(C)CC2c2ccccc2O3)cc1 (configuration not stated)	none (no result: Jurkat NFkB inh, Mdm2-MdmX inh, 697 NFkB inh)
Cc1ccccc1NC(=O)Cc1nc(COC(=O)CCC(=O)c2ccccc2)cs1	none (no result: VIM-2 inhibitor, aSyn 5UTR inh, IMP-1 inh)
O=C(O)CCC(=O)NCc1c(Cl)cccc1Sc1ccc(Cl)cc1	none
Cc1ccc(C(=O)c2no[n+]([O-])c2C(=O)c2ccc(C)cc2)cc1	Mdm2-MdmX inh 51 | Mdm2-MdmX conf inactive
Cc1oc(C(=O)O)cc1COc1ccc2c(C)cc(=O)oc2c1	none
O=c1cc(-c2ccccc2Cl)oc2ccc([N+](=O)[O-])c(O)c12	none
CC1(C)Cc2ccccc2C(/C(C#N)=N/O)=N1	none
COc1ccc(CCNC(=O)C2CCN(S(=O)(=O)c3ccc4c(c3)oc(=O)n4C)CC2)cc1OC	none
Cc1[nH]c(=O)[nH]c(=O)c1CSc1nnc([C@@H](NC(=O)OC(C)(C)C)C(C)C)o1	Mdm2-MdmX inh 84 | Mdm2-MdmX conf inactive
COC(=O)C1=C(C)N(Cc2ccccc2)C(=NCCc2c[nH]c3ccccc23)N[C@H]1c1cccc(F)c1	Mdm2-MdmX inh 98 (no result: VIM-2 inhibitor, aSyn 5UTR inh, IMP-1 inh) | Mdm2-MdmX conf 51 | Full FLuc ctr 56
O=C(CNc1ccc2ccccc2c1)N/N=C/C=C/c1cccc([N+](=O)[O-])c1	Mdm2-MdmX inh 82.4 | Mdm2-MdmX conf inactive
CC1(C)Cc2c(c(N3CCOCC3)nc3sc4c(NN)ncnc4c23)CS1	Mdm2-MdmX inh 61, IMP-1 inh 12 | Mdm2-MdmX conf inactive
